Active and inactive are the calls of the source. The rule behind the calls is not given here.

As usually defined, the Cmax is the highest concentration seen after dosing. Usually Tmax stands for the time at which the peak concentration occurs. What is called AUC(0-t) is exposure summed from dosing to a finite time, without extrapolation to infinity. Lower therefore signals less exposure.

One data set relates to PC-3. The data set can be described thus: Antiproliferative activity against androgen receptor negative human PC-3 cells assessed as reduction in cell growth at 5 uM measured upto 6 days by CellTiter-Glo assay. It is filed as functional, cell-based. The note with it: time <= 6.0 day. In outline:
(§1)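 Cells were seeded at 20,000/well, four replicates per condition, in complete medium with 0.1% DMSO. Compound was added 24 h after seeding at a single concentration of 5 μM (0.2% final DMSO). Viability was read by CellTiter-Glo luminescence (10 min, room temperature, in HBSS) at timepoints up to 144 h (6 days).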

The subject of data set [1] is LNCaP. The data set can be described thus: Reduction in KLK2 gene expression in human LNCaP cells at 5 uM incubated for 48 hrs by qRT-PCR analysis. Format: functional, cell-based. In outline: (§2)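 Cells were plated in triplicate per condition; drug (0.1% final DMSO) was added after 24 h and left for 48 h. RNA was extracted and 2 μg reverse-transcribed. cDNA was diluted 1:50 and amplified by qPCR with 400 nM primers.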
For orientation: Quantitative PCR measures a nucleic acid by following its amplification.

A short description of data set [2]: Cmax in NSG mouse at 10 mg/kg, ip. Format: ADME, organism-based. Set-up: dose 10 mg/kg, route ip. Particulars: in vivo. An outline of the steps: (§3)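 Healthy NSG mice got a single 10 mg/kg intraperitoneal dose. Plasma concentrations of conjugate and released payload were measured over time, with n = 9 or n = 6 mice depending on conjugate. Tmax, Cmax and AUClast (hr•ng/mL) were derived from the plasma profiles.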

The nature of data set [3]: Tmax in NSG mouse at 10 mg/kg, ip. It is filed as ADME, organism-based. The note with it: in vivo. An outline of the steps:
as §3

Data set [4] can be described thus: AUClast in NSG mouse at 10 mg/kg, ip. It is filed as ADME, organism-based. The arrangement: dose 10 mg/kg, route ip. Particulars: in vivo. An outline of the steps:
as §3

Data set [5] concerns LNCaP. The data set can be described thus: Reduction in KLK3 gene expression in human LNCaP cells at 5 uM incubated for 48 hrs by qRT-PCR analysis. It is filed as functional, cell-based. An outline of the steps:
as §2

Data set [6] in a line: Drug concentration in NSG mouse brain at 10 mg/kg, ip measured after 2 hrs. Format: ADME, organism-based. The note with it: read-out: Drug uptake. In outline: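 Healthy NSG mice were given a single 10 mg/kg intraperitoneal injection. Brains were collected at set timepoints, including 2 h post-dose. Both the intact conjugate and its released antiandrogen payload were measured in brain tissue, with concentrations expressed as ng/g.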

The nature of data set [7]: Metabolic stability in human liver microsomes assessed as intrinsic clearance measured upto 60 mins in presence of NADPH by LC/MS/MS analysis. It is filed as ADME, Microsome. The note with it: 1 h. In outline: (§4)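 Human liver microsomes at 0.5 mg/mL protein with 1 mM NADPH, sampled at 0, 15, 30 and 60 min, N = 1. Parent disappearance was followed by LC/MS/MS with verapamil as control. CLint = ln(2)*1000/T1/2/protein concentration (mg/mL).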
(Microsomes from liver hold many membrane-bound enzymes, among them those of drug oxidation.)

The test system of data set [8] is LNCaP/AR. The data set can be described thus: Antiproliferative activity against human LNCaP/AR cells assessed as reduction in cell growth measured after 3 days by CellTiter-Glo assay. It is filed as functional, cell-based. Particulars: dose 0.1-25 µM, time 3.0 day. An outline of the steps:
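LNCaP-AR cells (AR-overexpressing) were seeded at 20,000/well, four replicates, in 0.1% DMSO complete medium. Drug was added 24 h later across 0.1–25 μM (0.2% final DMSO) for three days. Viability was measured by CellTiter-Glo luminescence after 10 min at room temperature.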

Data set [9] can be described thus: Kinetic solubility of compound at pH 7.4 by shake flask assay. Format: physicochemical. Particulars: buffer. An outline of the steps: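 Kinetic solubility of DMSO solutions in phosphate-buffered saline, pH 7.4, by automated miniaturized shake-flask method. Quantitation was by chemiluminescent nitrogen detection.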
Data set [10] can be described thus: Metabolic stability in human liver microsomes assessed as half life measured upto 60 mins in presence of NADPH by LC/MS/MS analysis. Format: ADME, Microsome. The note with it: 1 h. An outline of the steps: as §4
The subject of data set [11] is LNCaP/AR. Nature of the data set: Antiproliferative activity against human LNCaP/AR cells assessed as reduction in cell growth at 5 uM measured upto 6 days by CellTiter-Glo assay. Format: functional, cell-based. The note with it: time <= 6.0 day.
The next data set has as its system LNCaP C4-2B. The data set can be described thus: Antiproliferative activity against androgen receptor positive human LNCaP C4-2B cells assessed as reduction in cell growth at 5 uM measured upto 6 days by CellTiter-Glo assay. It is filed as functional, cell-based. Particulars: time <= 6.0 day. An outline of the steps:
as §1
(In general: In ATP-based viability assays light output follows the ATP content of the culture.)

Data set [12] is described as follows: Metabolic stability in mouse liver microsomes assessed as half life measured upto 60 mins in presence of NADPH by LC/MS/MS analysis. The note with it: 1 h. Format: ADME, Microsome.
A short description of data set [13]: Metabolic stability in mouse liver microsomes assessed as intrinsic clearance measured upto 60 mins in presence of NADPH by LC/MS/MS analysis. The note with it: 1 h. It is filed as ADME, Microsome.

With `N#Cc1ncc(N2C(=O)C3(CCC3)N(c3ccc(OC4CCNCC4)nc3)C2=S)cc1C(F)(F)F`, the outcome in the data set with PC-3 was inactive.
`CNC(=O)c1ccc(N2C(=S)N(c3cnc(C#N)c(C(F)(F)F)c3)C(=O)C23CCC3)cc1F` [APALUTAMIDE]: the result in the data set on PC-3 was inactive. Also, the result in the data set on LNCaP [1] and in the data set on LNCaP [5] was Active. This compound showed a Cmax in [2] of 4330 ng/mL. In data set [3], the Tmax turned out to be 240 min. Also, in data set [4], the AUC(0-t) came out at 4490 µg·h/mL. Besides, the concentration at 2 h in data set [6] is 808 ng/g.
`CN(CCN(C)C(=O)O[C@@H]1CCC[C@]2(C1)OOC1(O2)C2CC3CC(C2)CC1C3)C(=O)Oc1ccc(N2C(=S)N(c3ccc(C#N)c(C(F)(F)F)c3)C(=O)C23CCC3)cc1` (some centres undefined): the result with PC-3 was inactive. The outcome with LNCaP [1], in the data set with LNCaP [5], with LNCaP/AR [11] and in the data set with LNCaP C4-2B was Active. In [2], this compound showed a Cmax of 346 ng/mL. Moreover, in [3], the Tmax was 30 min. The CLH in [7] was 25.9 µL/min/mg. Also, the Activity result in the data set on LNCaP/AR [8] was “Dose-Dependent Effect”. The AUC(0-t) in data set [4] was determined as 81.1 µg·h/mL. For the same compound, the Kinetic_solubility in data set [9] came out at 2.3 µM. Further, the t1/2 in data set [10] worked out at 53.4 min.
For the compound `N#Cc1ncc(N2C(=O)C3(CCC3)N(c3ccc(OC4CCN(C(=O)O[C@@H]5CCC[C@]6(C5)OOC5(O6)C6CC7CC(C6)CC5C7)CC4)nc3)C2=S)cc1C(F)(F)F` (some centres undefined), in the data set with PC-3, the result was inactive. Further, the outcome in the data set on LNCaP [1], in the data set with LNCaP [5], with LNCaP/AR [11] and with LNCaP C4-2B was Active. For the same compound, in [2], the Cmax was determined as 641 ng/mL. Further, in data set [3], the Tmax is 30 min. In addition, the AUC(0-t) in data set [4] is 158 µg·h/mL. In data set [9], the Kinetic_solubility was below 0.4 µM. Moreover, the t1/2 in data set [12] is recorded as 48.2 min. The CLH in [13] turned out to be 28.8 µL/min/mg.
Consider `N#Cc1ccc(N2C(=O)C3(CCC3)N(c3ccc(O)cc3)C2=S)cc1C(F)(F)F`, for which the result in the data set on PC-3 was inactive.
For the compound `N#Cc1ncc(N2C(=O)C3(CCC3)N(c3ccc(OC4CCN(C(=O)O[C@H]5CCC[C@@]6(C5)OOC5(O6)C6CC7CC(C6)CC5C7)CC4)nc3)C2=S)cc1C(F)(F)F` (some centres undefined), in data set [12], the t1/2 was found to be 34.5 min. Further, the CLH in data set [13] stood at 40.2 µL/min/mg.
